Measurements: ChEMBL document CHEMBL4715736, “Identification of anticancer agents based on the thieno[2,3-b]pyridine and 1H-pyrazole molecular scaffolds” (2016)

What follows are compounds tested on LOX IMVI (assay: Growth inhibition of human LOX IMVI cells assessed as cell growth at 100 uM incubated for 48 hrs by sulforhodamine B assay relative to control). Conditions: read-out: Activity.
Assay type: functional

SMILES	growth at 100 µM
CCc1ccccc1NC(=O)c1sc2nc3c(cc2c1N)C(=O)CCC3	24%

What follows are compounds tested on SK-MEL-2 (assay: Growth inhibition of human SK-MEL-2 cells assessed as cell growth at 100 uM incubated for 48 hrs by sulforhodamine B assay relative to control). Conditions: read-out: Activity.
Assay type: functional

SMILES	growth at 100 µM
CCc1ccccc1NC(=O)c1sc2nc3c(cc2c1N)C(=O)CCC3	7%

The compounds below were run on SK-MEL-28 (assay: Growth inhibition of human SK-MEL-28 cells assessed as cell growth at 100 uM incubated for 48 hrs by sulforhodamine B assay relative to control). Conditions: read-out: Activity.
Assay type: functional

SMILES	growth at 100 µM
CCc1ccccc1NC(=O)c1sc2nc3c(cc2c1N)C(=O)CCC3	11%

What follows are compounds tested on IGROV-1 (assay: Growth inhibition of human IGROV-1 cells assessed as cell growth at 100 uM incubated for 48 hrs by sulforhodamine B assay relative to control). Conditions: read-out: Activity.
Assay type: functional

SMILES	growth at 100 µM
CCc1ccccc1NC(=O)c1sc2nc3c(cc2c1N)C(=O)CCC3	7%

Each compound was assayed on NCI/ADR-RES (assay: Growth inhibition of human NCI/ADR-RES cells assessed as cell growth at 100 uM incubated for 48 hrs by sulforhodamine B assay relative to control). Conditions: read-out: Activity.
Assay type: functional

SMILES	growth at 100 µM
CCc1ccccc1NC(=O)c1sc2nc3c(cc2c1N)C(=O)CCC3	-6%

Each compound was assayed on MOLT-4 (assay: Growth inhibition of human MOLT-4 cells incubated for 48 hrs by sulforhodamine B assay). Conditions: not given.
Assay type: functional
Outline: (§1)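 NCI60 panel at the NCI Developmental Therapeutics Program. Only compounds active in the 10 µM screen went to dose-response testing. GI50, the concentration giving 50% of maximal inhibition of proliferation, and TGI, the concentration giving total growth inhibition, were derived from the dose-response curves.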

SMILES	GI50	TGI
CCc1ccccc1NC(=O)c1sc2nc3c(cc2c1N)C(=O)CCC3	0.529 µM	> 100 µM

Same assay, conditions: read-out: LC50 (the source's name)

SMILES	CC50
CCc1ccccc1NC(=O)c1sc2nc3c(cc2c1N)C(=O)CCC3	> 100 µM

The compounds below were run on A549 (assay: Growth inhibition of human A549/ATCC cells incubated for 48 hrs by sulforhodamine B assay). Conditions: not given.
Assay type: functional
Outline: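 NCI Developmental Therapeutics Program NCI60 panel. Compounds that were active in the 10 µM one-dose screen went on to dose–response testing. Growth at each concentration is expressed relative to untreated control (100%). GI50 (concentration giving 50% of maximal inhibition of proliferation) and TGI (concentration giving total growth inhibition) were derived from the curves.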

SMILES	GI50	TGI
CCc1ccccc1NC(=O)c1sc2nc3c(cc2c1N)C(=O)CCC3	0.595 µM	> 100 µM

Same assay, conditions: read-out: LC50 (the source's name)

SMILES	CC50
CCc1ccccc1NC(=O)c1sc2nc3c(cc2c1N)C(=O)CCC3	> 100 µM

Each compound was assayed on NCI-H226 (assay: Growth inhibition of human NCI-H226 cells incubated for 48 hrs by sulforhodamine B assay). Conditions: not given.
Assay type: functional
Outline: as §1

SMILES	GI50	TGI
CCc1ccccc1NC(=O)c1sc2nc3c(cc2c1N)C(=O)CCC3	20.1 µM	> 100 µM

Same assay, conditions: read-out: LC50 (the source's name)

SMILES	CC50
CCc1ccccc1NC(=O)c1sc2nc3c(cc2c1N)C(=O)CCC3	> 100 µM

What follows are compounds tested on IGROV-1 (assay: Growth inhibition of human IGROV-1 cells incubated for 48 hrs by sulforhodamine B assay). Conditions: not given.
Assay type: functional
Outline: as §1

SMILES	GI50	LC50	TGI
CCc1ccccc1NC(=O)c1sc2nc3c(cc2c1N)C(=O)CCC3	13.7 µM	> 100 µM	> 100 µM

The compounds below were run on OVCAR-4 (assay: Growth inhibition of human OVCAR-4 cells incubated for 48 hrs by sulforhodamine B assay). Conditions: not given.
Assay type: functional
Outline: (§2)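 NCI DTP 60-line human tumour panel. Dose-response curves were run only for ligands active in the initial 10 µM screen. GI50 (concentration giving 50% of maximal inhibition of proliferation) and TGI (concentration giving total growth inhibition) were derived from these curves.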

SMILES	GI50	TGI
CCc1ccccc1NC(=O)c1sc2nc3c(cc2c1N)C(=O)CCC3	0.0315 µM	> 100 µM

Same assay, conditions: read-out: LC50 (the source's name)

SMILES	CC50
CCc1ccccc1NC(=O)c1sc2nc3c(cc2c1N)C(=O)CCC3	> 100 µM

Each compound was assayed on UO-31 (assay: Growth inhibition of human UO-31 cells incubated for 48 hrs by sulforhodamine B assay). Conditions: not given.
Assay type: functional
Outline: as §2

SMILES	GI50	TGI
CCc1ccccc1NC(=O)c1sc2nc3c(cc2c1N)C(=O)CCC3	14.8 µM	> 100 µM

Same assay, conditions: read-out: LC50 (the source's name)

SMILES	CC50
CCc1ccccc1NC(=O)c1sc2nc3c(cc2c1N)C(=O)CCC3	> 100 µM
